Measurements pooled from the literature.
Lines come from different studies, so protocols differ.
Target: Homeodomain-interacting protein kinase 2 (HIPK2, Homo sapiens, UniProt Q9H2X6)

CN(C)C(=O)Cn1cc(-c2nc(C3(c4ccc(-c5cnc(N)nc5)cc4)CC3)no2)cn1
remaining binding (cell-free assay; competition with immobilised ligand; 1 µM): 94%

N[C@H]1CCN(c2nccc(-c3cnn4ncccc34)n2)C1
remaining binding (binding; 1 µM): 98%

O=C(NCC1CCOCC1)c1n[nH]cc1NC(=O)c1c(F)cccc1F
remaining binding (binding; competition with immobilised ligand; 1 µM): 100%

Cc1c[nH]c2nccc(Oc3c(F)cc(Nc4cc(Cl)nc(N)n4)cc3F)c12
remaining binding (cell-free assay; competition with immobilised ligand; 0.1 µM): 90%

O=C(c1ccc(Nc2ncc(Cl)c(-c3ccc(Cl)s3)n2)cc1)N1CCC(N2CCCC2)CC1
remaining binding (binding; competition with immobilised ligand; 1 µM): 0.15%

COc1ccnn2ncc(-c3ccnc(N(C)C)n3)c12
remaining binding (binding; 1 µM): 71%

COc1cnc(Nc2cccc(S(N)(=O)=O)c2)nc1N1CCN(c2ccccc2)C(=O)C1
remaining binding (binding; competition with immobilised ligand; 1 µM): 100%

Nc1ncc2c(n1)-c1c([nH]c3ccc(C#CC4CC4)cc13)CCCC2
remaining binding (binding; competition with immobilised ligand; 1 µM): 97%

CC1=C(C#N)[C@@H](c2ccc3[nH]nc(C)c3c2)C(C#N)=C(c2ccc(Cl)cc2)N1
remaining binding (cell-free assay; competition with immobilised ligand; 1 µM): 86.1%

c1cncc(-c2cccc(Nc3nccc(NC4CCCCC4)n3)c2)c1
remaining binding (binding; competition with immobilised ligand; 10 µM): 53%

C[C@@H](c1ccc(-n2cnc3c(N)ncnc32)cc1)N1CCc2nn(C)c(Cc3ccccc3)c2C1=O
remaining binding (binding; competition with immobilised ligand; 0.1 µM): 80%

C[C@@H]1CCN(c2nccc(-c3cnn4ncccc34)n2)C1
remaining binding (binding; 1 µM): 61%

O=C(O)[C@H]1[C@H](Cn2nnc3ccccc3c2=O)CC[C@@H]1C(=O)c1ccc(OCCC2CCOCC2)cc1
remaining binding (cell-free assay; competition with immobilised ligand; 1 µM): 100%

CN(C)c1ncc(F)c(-c2cnn3ncccc23)n1
remaining binding (binding; 1 µM): 57%

COc1ncc2cc3ccccc3nc2c1C#N
remaining binding (cell-free assay; competition with immobilised ligand; 5 µM): 98%

CN(C)c1nccc(-c2cnc3ncccn23)n1
remaining binding (binding; 1 µM): 36%

O=C(c1ccc(Nc2ncc(Cl)c(-c3cc4ccccc4s3)n2)cc1)N1CCC(N2CCCC2)CC1
remaining binding (binding; competition with immobilised ligand; 1 µM): 0.2%

CC(C)(O)c1cncc(-c2nc3ccc(F)cc3n2C2CC2)c1
remaining binding (cell-free assay; competition with immobilised ligand; 1 µM): 100%

O=C(NCCCN1CCOCC1)c1ccc(Nc2ncc(Cl)c(-c3ccc(Cl)s3)n2)cc1
remaining binding (binding; competition with immobilised ligand; 1 µM): 8.9%

COc1cc(Nc2nccc(-c3cnn4nc(OC)ccc34)n2)cc(C(F)(F)F)c1
remaining binding (binding; competition with immobilised ligand; 1 µM): 34%

CC1CCCN1c1nccc(-c2cnn3ncccc23)n1 (stereo not shown)
remaining binding (binding; 1 µM): 100%

CC(=O)Nc1c(C(C)=O)c(=O)n(C)c2nc(-c3ccc(Cl)cc3Cl)c(-c3ccc(Cl)cc3)cc12
remaining binding (cell-free assay; competition with immobilised ligand; 1 µM): 100%
